# Bioassay records from PubChem.
# This is a sample that favours compounds with a hit; in the whole collection about 1.9% have one here.
# RanGTP-Imp inh – inhibitors of RanGTP-importin-beta interaction, primary screen, biochemical, FRET, CFP-Ran, YFP-importin-beta, homogeneous | cell-free CFP-Ran/YFP-importin-beta FRET ratio | Ran GTPase (GTP-bound) - importin-beta complex | 300,000 compounds, 1.1% hits | inhibition, % (no concentration beside the values) | AID 2216, 2009;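 active = more than half of the replicate wells show a fall in the fluorescence ratio signal beyond about 16%, limit read from the data, passing the limit was not always enough; inconclusive = exactly half of the replicate wells pass the set limit; inactive = fewer than half of replicates pass the limit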;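 note: 0% = DMSO wells and 100% = Ran loaded with GDP instead of GTP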
# Hck-Nef inh – inhibitors of Nef-activated human Hck kinase, primary screen, biochemical, Z-Lyte FRET, 384-well, Hck-YEEI | Recombinant Hck-YEEI plus Nef, Z-Lyte FRET kinase assay | inhibition, % at 20 µM | AID 463187, 2010 | 220,000 compounds, 0.68% hits;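 active = Hck-Nef kinase inhibition above about 50%, limit read from the data; inactive = inhibition below that limit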;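 note: 0% = DMSO with Hck plus Nef and 100% = Hck alone without Nef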
# Runt-CBFb FRET – inhibitors of RUNX1 Runt–CBFb binding, primary screen, biochemical, FRET, Cerulean-Runt, Venus-CBFb, uHTS; Runt-related transcription factor 1 (Homo sapiens) + Core-binding factor subunit beta …; Cerulean-Runt/Venus-CBFb FRET ratio 530/480, 1 h; inhibition, % at 20 µM; 220,000 compounds, 0.46% hits;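 active = inhibition over about 50% at 20 µM in the single-dose screen, limit read from the data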;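 note: 0% = DMSO wells and 100% = excess unlabeled CBFb competitor control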
# Target sequence (Q01196 whole entry, looked up): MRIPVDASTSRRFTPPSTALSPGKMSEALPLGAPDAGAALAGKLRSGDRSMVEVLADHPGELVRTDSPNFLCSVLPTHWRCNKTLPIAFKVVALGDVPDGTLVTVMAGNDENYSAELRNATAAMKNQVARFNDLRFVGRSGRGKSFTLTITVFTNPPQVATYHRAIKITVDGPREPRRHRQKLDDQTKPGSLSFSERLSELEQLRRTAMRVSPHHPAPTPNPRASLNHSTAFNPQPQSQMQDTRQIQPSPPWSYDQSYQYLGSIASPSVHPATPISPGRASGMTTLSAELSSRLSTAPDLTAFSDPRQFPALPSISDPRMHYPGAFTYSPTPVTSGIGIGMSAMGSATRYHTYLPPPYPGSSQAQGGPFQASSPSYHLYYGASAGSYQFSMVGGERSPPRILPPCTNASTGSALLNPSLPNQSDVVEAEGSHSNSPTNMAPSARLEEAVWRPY
# Target sequence (Q13951 whole entry, looked up): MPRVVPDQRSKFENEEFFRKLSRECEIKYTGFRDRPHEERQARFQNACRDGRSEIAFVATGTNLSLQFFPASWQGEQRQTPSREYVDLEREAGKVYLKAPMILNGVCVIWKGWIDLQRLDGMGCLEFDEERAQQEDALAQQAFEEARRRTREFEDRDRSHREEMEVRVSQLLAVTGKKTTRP
#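 test system = Cerulean-Runt domain fusion protein, energy donor | probe or stimulus = Venus-CBFb binding partner, 100 nM | incubation = two 1 h room-temperature incubations shielded from light | detection = fluorescence energy transfer, 422 nm excitation, 530/480 nm emission | measure = loss of energy transfer signal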
# Runt-SMMHC FRET – inhibitors of RUNX1 Runt–CBFb-SMMHC binding, primary screen, biochemical, FRET, Cerulean-Runt, Venus-CBFb-SMMHC, uHTS. Runt-related transcription factor 1 (Homo sapiens) + Core-binding factor subunit beta …. Cerulean-Runt/Venus-CBFb-SMMHC FRET ratio 530/480, 1 h. inhibition, % at 20 µM. 220,000 compounds, 0.74% hits;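 active = mean inhibition across duplicate retests at 20 µM reaching about 50%, limit read from the data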;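 note: 0% = DMSO wells and 100% = wells with excess untagged CBFb-SMMHC; inhibitors lower the FRET ratio by blocking Runt binding to CBFb-SMMHC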
# An asterisk follows results filed as active; ? = inconclusive; · = no result shown.
SMILES,RanGTP-Imp inh,Hck-Nef inh,Runt-CBFb FRET,Runt-SMMHC FRET
CCCCn1c(O)c(/C=C/C=Nc2ccccc2)c(=O)[nH]c1=O,41*,4,47,64*
O=C(N/N=C/c1c(O)n(-c2ccccc2)c(=S)[nH]c1=O)c1ccccc1,3,15,14,23
OC[C@@H](O)CCl,-2,·,·,·
Cc1ccc(N2C(=O)NC(=O)/C(=C/c3ccc(-c4ccc(C(=O)O)c(Cl)c4)o3)C2=O)cc1,6,52*,18,0
CCCCn1c(O)c(/C=N/NC(=O)c2ccncc2)c(=O)[nH]c1=S,5,-47,62*,82*
COCCNC(=O)c1c(NC(=O)c2ccc(Br)o2)n(Cc2ccccc2)c2nc3ccccc3nc12,58*,5,16,·
CC(C)c1ccc(N2C(=O)NC(=O)/C(=C/c3cnc(-c4ccccc4)nc3)C2=O)cc1,1,6,0,1
CCCCn1c(=O)c(C(=O)NCc2ccccc2)c(O)c2ccccc21,8,·,·,·
CCOP(=O)(OCC)C(C)(C)NC(=O)C(Cl)(Cl)Cl,85*,-3,0,0
N=C1c2ccccc2CN1NC(=O)c1ccc(Br)o1,3,·,·,·
CC(C)CNC(=O)c1c(N)n(Cc2ccco2)c2nc3ccccc3nc12,-1,15,79*,·
CC(C)CNC(=O)c1c(N)n(Cc2ccc3c(c2)OCO3)c2nc3ccccc3nc12,1,2,14,56*
CCCCCCC(=O)N/N=C/c1c(O)n(CCCC)c(=S)[nH]c1=O,5,14,4,4
Oc1ccc2c3c1O[C@H]1c4[nH]c5ccccc5c4C[C@@]4(O)C(C2)N(CC2CC2)CC[C@]314,9,·,4,4
CC(C)CCn1c(N)c(C(=O)NCc2cccs2)c2nc3ccccc3nc21,50*,4,2,20
COc1ccc2c(c1)c(C(=O)O)c(C)n2CC(C)C,7,-1,-2,-2
COC(=O)C1=C(c2cc3ccccc3s2)C[C@@H]2CC[C@H]1N2C(=O)NCc1ccc(F)cc1,0,·,·,·
Cc1c(C)c2cc(Cl)c(OCC(=O)N3C[C@H]4C[C@@H](C3)c3cccc(=O)n3C4)cc2oc1=O,0,·,·,·
CCN(CC)c1ccc(/C=N/c2sc3c(c2C#N)C2CCN3CC2)c(O)c1,·,-2,-66,-201
N[C@@H]1CCCC[C@H]1N.O=C(O)C(=O)O.[Pt],-2,·,·,·
COCCOC(=O)c1c(N)n(Cc2ccco2)c2nc3ccccc3nc12,19*,31,·,74
O=C(NCC(c1cccnc1)N1CCOCC1)Oc1ccccc1 (stereo not given),?,0,2,0
COc1cccc(CC(=O)N(C)C2CCCN(Cc3ccccc3F)C2)c1 (stereo not given),3,·,·,·
Nc1c(C(=O)OCC2CCCO2)c2nc3ccccc3nc2n1Cc1cccs1 (stereo not given),?,30,28,85*
COC(=O)C1=C(c2ccc(S(C)(=O)=O)cc2)C[C@@H]2CC[C@H]1N2C(=O)NCc1ccc(C(F)(F)F)cc1,1,·,·,·
SMILES,RanGTP-Imp inh,Hck-Nef inh,Runt-CBFb FRET,Runt-SMMHC FRET
O=C(N/N=C/c1c(O)n(Cc2ccc(F)cc2)c(=O)[nH]c1=O)c1ccccc1,1,7,1,0
O=C(N/N=C/c1c(O)n(C2CC2)c(=S)[nH]c1=O)c1ccccc1O,0,2,42,73*
COc1ccc(CN2C(=O)NC(=O)/C(=C/c3ccc([N+](=O)[O-])o3)C2=O)cc1,·,142*,·,-9
O=C1NC(=O)N(Cc2ccccc2)C(=O)/C1=C/c1cnc(-c2ccccc2)nc1,-2,58*,0,11
COCCCNC(=O)c1c(N)n(Cc2ccco2)c2nc3ccccc3nc12,72*,47,76*,81*
O=C1/C(=C\c2ccc(Cl)c(Cl)c2)N2CCC1CC2,8,4,1,-5
COc1ccc(/C=C2/C(=O)NC(=O)N(Cc3ccco3)C2=O)cc1,1,57*,38,26
O=C(O)CCC(=O)NCCC1=c2ccccc2=N/C1=C\c1c(O)n(Cc2ccc(F)cc2)c(=S)[nH]c1=O,1,22,14,58*
O=C(Nc1ccc(F)cc1)N1CC2CC(C1)c1cccc(=O)n1C2 (stereo not given),21*,-1,·,-4
CCCCCn1c(NC(=O)c2ccco2)c(C(=O)OCC)c2nc3ccccc3nc21,79*,6,30,102*
COc1ccc(CCNC(=O)COC(=O)Cc2ccccc2)cc1,0,-1,-2,0
CCC(=NCc1cccnc1)c1c(O)n(C2CCCCC2)c(=O)[nH]c1=O,0,2,0,-2
Cc1cc(N2CCCC2)ccc1C=C(C#N)C#N,0,12,-86,-162
CC(C)OC(=O)c1c(N)n(Cc2ccco2)c2nc3ccccc3nc12,?,34,·,·
Nc1c(C(=O)NC2CCCC2)c2nc3ccccc3nc2n1CC1CCCO1 (stereo not given),97*,45,22,82*
Cc1c(CC(=O)N2C[C@H]3C[C@@H](C2)c2cccc(=O)n2C3)c(=O)oc2c(C)c(O)ccc12,71*,·,·,·
N#Cc1c(Cl)nc(Cl)c2c1CCN(Cc1ccccc1)C2,0,24,22,61*
Cc1cc(OCCN2CC2)c2ccccc2n1,3,13,1,0
CN(C)/C=C1/C(=O)NC(=O)N(CCNc2ncc(C(F)(F)F)cc2Cl)C1=O,1,154*,-10,1
Cn1c(O)c(/C=N/NC(=O)c2ccncc2)c(=O)n(C)c1=S,3,-2,44,81*
COC(=O)C1=C(c2cccc(OC)c2OC)C[C@@H]2CC[C@H]1N2C(=O)N1CCC(C)CC1,0,·,·,·
Cc1ccc(-n2c(O)c(/C=N/NC(=O)c3ccncc3)c(=O)[nH]c2=O)cc1,0,4,2,3
O=C(NC(C(Cl)Cl)N1CCOCC1)c1ccccc1 (stereo not given),22*,-31,-1,-2
COc1ccc(N=Cc2c(O)n(-c3ccc(C)cc3)c(=O)[nH]c2=O)cc1,-31,1,35,64*
CCOP(=O)(OCC)C(NC(=O)CC(C)C)C(Cl)(Cl)Cl (stereo not given),2,17,1,-1
Cc1cc(Oc2cc(NN3CCCCC3)c([N+](=O)[O-])cc2[N+](=O)[O-])ccc1[N+](=O)[O-],1,·,·,·
O=C(c1ccc(-c2ccccc2)cc1)C1CCCN(Cc2ccn[nH]2)C1 (stereo not given),-1,21,-64,0
COc1cc(O)c(C(=O)O)c(-c2cc(O)c(O)cc2C)c1,1,-43,19,58*
